Data taken from ChEMBL document CHEMBL5107947, “Estimating the cooperativity of PROTAC-induced ternary complexes using 19F NMR displacement assay” (RSC Med Chem, 2021).
Active and inactive are the calls of the source. No cut-off for these calls is given here.

Legend:
[1] = target: T1, von Hippel-Lindau disease tumor suppressor/Bromodomain-containing protein 4/Elongin-B/Elongin-C (Homo sapiens, UniProt O60885+P40337+Q15369+Q15370); experiment: Displacement of (2S,4R)-N-(4-bromobenzyl)-4-hydroxy-1-(3,3,3-trifluoropropanoyl)pyrrolidine-2-carboxamide from BRD4 bromodomain 2/VBC E3 ligase (unknown origin) ternary complex by 19F NMR assay; format: protein assay
T1 sequence (P40337 whole entry, looked up, other chains not shown): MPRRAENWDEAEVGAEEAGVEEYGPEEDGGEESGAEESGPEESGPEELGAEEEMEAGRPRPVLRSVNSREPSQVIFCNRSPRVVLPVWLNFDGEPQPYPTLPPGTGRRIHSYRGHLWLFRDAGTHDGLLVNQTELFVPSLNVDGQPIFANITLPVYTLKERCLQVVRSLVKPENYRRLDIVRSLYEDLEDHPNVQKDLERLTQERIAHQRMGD
T1 sequence (Q15369 whole entry, looked up, other chains not shown): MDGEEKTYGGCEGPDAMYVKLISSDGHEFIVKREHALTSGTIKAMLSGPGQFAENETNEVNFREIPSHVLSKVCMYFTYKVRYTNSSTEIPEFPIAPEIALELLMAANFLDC
T1 sequence (Q15370 whole entry, looked up, other chains not shown): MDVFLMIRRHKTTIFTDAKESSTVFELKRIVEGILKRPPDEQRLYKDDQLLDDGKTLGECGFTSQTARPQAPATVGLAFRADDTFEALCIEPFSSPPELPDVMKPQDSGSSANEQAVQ
Procedure, shortened: (§1)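 19F CPMG NMR displacement of spy molecule 19 (50 μM) from VBC (1 μM) with increasing PROTAC concentrations, in the presence of 10 μM Brd4(2). Spectra of free spy molecule and spy molecule with VBC set 100% and 0% displacement.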

Homo sapiens [2] = species: Homo sapiens; experiment: (§2) Co-operativity factor, ratio of Ki for displacement of (2S,4R)-N-(4-bromobenzyl)-4-hydroxy-1-(3,3,3-trifluoropropanoyl)pyrrolidine-2-carboxamide from VBC E3 ligase (unknown origin) binary complex assessed as inhibition constant to Ki for displacement of (2S,4R)-N-(4-bromobenzyl)-4-hydroxy-1-(3,3,3-trifluoropropanoyl)pyrrolidine-2-carboxamide from BRD4 bromodomain 2/VBC E3 ligase (unknown origin) ternary complex assessed as inhibition constant by SPR assay
Homo sapiens [3] = species: Homo sapiens; experiment: as §2, with “19F NMR” for “SPR”
[4] = target: T2, Von Hippel-Lindau disease tumor suppressor/Elongin B/Elongin C (Homo sapiens, UniProt P40337); experiment: (§3) Displacement of (2S,4R)-N-(4-bromobenzyl)-4-hydroxy-1-(3,3,3-trifluoropropanoyl)pyrrolidine-2-carboxamide from VBC E3 ligase (unknown origin) binary complex by 19F NMR assay; format: protein-complex assay
T2 sequence (P40337 whole entry, looked up): as the sequence (P40337 whole entry, looked up, other chains not shown) above
Procedure, shortened: (§4)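 Competitive 19F CPMG NMR displacement of spy molecule 19 (50 μM) from VBC (1 μM) across a titration of PROTAC concentrations. Free spy alone and spy with VBC served as the 100% and 0% displacement controls. For ternary runs Brd4(2) was present at 10 μM.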

[5] = target: T2, Von Hippel-Lindau disease tumor suppressor/Elongin B/Elongin C; experiment: Displacement of (2S,4R)-N-(4-bromobenzyl)-4-hydroxy-1-(3,3,3-trifluoropropanoyl)pyrrolidine-2-carboxamide from VBC E3 ligase (unknown origin) binary complex assessed as inhibition constant by 19F NMR assay; format: protein-complex assay
Procedure, shortened: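 Binary competition by 19F CPMG NMR, without Brd4(2): spy molecule 19 at 50 μM, VBC at 1 μM, titrated with increasing PROTAC concentrations. Spy molecule alone and spy molecule plus VBC served as 100% and 0% displacement references.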

[6] = target: T1, von Hippel-Lindau disease tumor suppressor/Bromodomain-containing protein 4/Elongin-B/Elongin-C; experiment: Displacement of (2S,4R)-N-(4-bromobenzyl)-4-hydroxy-1-(3,3,3-trifluoropropanoyl)pyrrolidine-2-carboxamide from BRD4 bromodomain 2/VBC E3 ligase (unknown origin) ternary complex assessed as inhibition constant by 19F NMR assay; format: protein assay; procedure, shortened: as §1
Homo sapiens [7] = species: Homo sapiens; experiment: as §2, with “ITC” for “SPR”
[8] = target: T2, Von Hippel-Lindau disease tumor suppressor/Elongin B/Elongin C; experiment: Binding affinity to VCB E3 ligase (unknown origin) assessed as binary equilibrium dissociation constant by 19F NMR assay; format: protein-complex assay
[9] = target: Von Hippel-Lindau disease tumor suppressor/Elongin B/Elongin C (Homo sapiens) (UniProt P40337+Q15370+Q15369); experiment: as §3; format: protein-complex assay; procedure, shortened: as §4
Sequence of Von Hippel-Lindau disease tumor suppressor/Elongin B/Elongin C (Homo sapiens) (P40337 whole entry, looked up): as the sequence (P40337 whole entry, looked up, other chains not shown) above
Sequence of Von Hippel-Lindau disease tumor suppressor/Elongin B/Elongin C (Homo sapiens) (Q15369 whole entry, looked up): as the sequence (Q15369 whole entry, looked up, other chains not shown) above
Sequence of Von Hippel-Lindau disease tumor suppressor/Elongin B/Elongin C (Homo sapiens) (Q15370 whole entry, looked up): as the sequence (Q15370 whole entry, looked up, other chains not shown) above

[10] = Displacement of (2S,4R)-N-(4-bromobenzyl)-4-hydroxy-1-(3,3,3-trifluoropropanoyl)pyrrolidine-2-carboxamide from BRD3 bromodomain 2/VBC E3 ligase (unknown origin) ternary complex by 19F NMR assay; design: species or system Homo sapiens
[11] = Displacement of (2S,4R)-N-(4-bromobenzyl)-4-hydroxy-1-(3,3,3-trifluoropropanoyl)pyrrolidine-2-carboxamide from BRD3 bromodomain 1/VBC E3 ligase (unknown origin) ternary complex assessed as inhibition constant by 19F NMR assay; design: species or system Homo sapiens
[12] = Displacement of (2S,4R)-N-(4-bromobenzyl)-4-hydroxy-1-(3,3,3-trifluoropropanoyl)pyrrolidine-2-carboxamide from BRD3 bromodomain 1/VBC E3 ligase (unknown origin) ternary complex by 19F NMR assay; design: species or system Homo sapiens
[13] = Displacement of (2S,4R)-N-(4-bromobenzyl)-4-hydroxy-1-(3,3,3-trifluoropropanoyl)pyrrolidine-2-carboxamide from BRD3 bromodomain 2/VBC E3 ligase (unknown origin) ternary complex assessed as inhibition constant by 19F NMR assay; design: species or system Homo sapiens
[14] = target: T2, Von Hippel-Lindau disease tumor suppressor/Elongin B/Elongin C; experiment: Displacement of (2S,4R)-N-(4-bromobenzyl)-4-hydroxy-1-(3,3,3-trifluoropropanoyl)pyrrolidine-2-carboxamide from dual VBC E3 ligase (unknown origin) ternary complex assessed as inhibition constant by 19F NMR assay; format: protein-complex assay
Procedure, shortened: (§5)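 Same 19F CPMG displacement format, with spy molecule 19 at 50 μM and VBC at 1 μM. PROTAC was titrated over a range of concentrations, with spy-only and spy+VBC spectra as the 100% and 0% displacement controls. IC50 was read as 50% dissociation of the spy–VBC complex.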

Homo sapiens [15] = species: Homo sapiens; experiment: as §2, with “dual VBC” for “BRD4 bromodomain 2/VBC”, “19F NMR” for “SPR”
[16] = target: T2, Von Hippel-Lindau disease tumor suppressor/Elongin B/Elongin C; experiment: Displacement of (2S,4R)-N-(4-bromobenzyl)-4-hydroxy-1-(3,3,3-trifluoropropanoyl)pyrrolidine-2-carboxamide from dual VBC E3 ligase (unknown origin) ternary complex by 19F NMR assay; format: protein-complex assay; procedure, shortened: as §5
Homo sapiens [17] = species: Homo sapiens; experiment: as §2, with “dual VBC” for “BRD4 bromodomain 2/VBC”, “[…]” for “SPR”

Compound	IC50 [1] [nM]	Ratio Ki (Homo sapiens [3])	IC50 [4] [nM]	Ki [5] [nM]	Ki [6] [nM]	Ratio Ki (Homo sapiens [7])	Kd [8] [nM]	further results
CC(=O)N1c2ccc(-c3ccc(C(=O)NCCOCCOCCOCCOCC(=O)N[C@H](C(=O)N4C[C@H](O)C[C@H]4C(=O)NCc4ccc(-c5scnc5C)cc4)C(C)(C)C)cc3)cc2[C@H](Nc2ccc(Cl)cc2)C[C@@H]1C	1310	0.8	1140	471	597	0.6		Ratio Ki (Homo sapiens [2]): 0.4
Cc1ncsc1-c1ccc(CNC(=O)[C@@H]2C[C@@H](O)CN2C(=O)C(F)(F)F)cc1							25000	
O=C(NCc1ccc(Br)cc1)[C@@H]1C[C@@H](O)CN1C(=O)CC(F)(F)F							145000	
Cc1ncsc1-c1ccc(CNC(=O)[C@@H]2C[C@H](O)CN2C(=O)[C@@H](NC(=O)COCCOCCOCCOCCOCCOCC(=O)N[C@H](C(=O)N2C[C@@H](O)C[C@H]2C(=O)NCc2ccc(-c3scnc3C)cc2)C(C)(C)C)C(C)(C)C)cc1								Activity [9]: Active
Cc1ncsc1-c1ccc(CNC(=O)[C@@H]2C[C@@H](O)CN2C(=O)CC(C)(C)C)cc1C(F)(F)F							67000	
Cc1ncsc1-c1ccc(CNC(=O)[C@@H]2C[C@@H](O)CN2C(=O)[C@@H](NC(=O)COCCOCCOCCNC(=O)C[C@@H]2N=C(c3ccc(Cl)cc3)c3c(sc(C)c3C)-n3c(C)nnc32)C(C)(C)C)cc1								IC50 [10]: 708 nM; Ki [11]: 118 nM; IC50 [12]: 660 nM; Ki [13]: 153 nM
CC(=O)N1c2ccc(-c3ccc(C(=O)NCCOCCOCC(=O)N[C@H](C(=O)N4C[C@H](O)C[C@H]4C(=O)NCc4ccc(-c5scnc5C)cc4)C(C)(C)C)cc3)cc2[C@H](Nc2ccc(Cl)cc2)C[C@@H]1C	2110	0.4	1210	529	1190	0.1		Ratio Ki (Homo sapiens [2]): 0.2
Cc1ncsc1-c1ccc(CNC(=O)[C@@H]2C[C@H](O)CN2C(=O)[C@@H](NC(=O)COCCOCCOCCOCCOCC(=O)N[C@H](C(=O)N2C[C@@H](O)C[C@H]2C(=O)NCc2ccc(-c3scnc3C)cc2)C(C)(C)C)C(C)(C)C)cc1			888	287				
Cc1ncsc1-c1ccc(CNC(=O)[C@@H]2C[C@@H](O)CN2C(=O)[C@@H](NC(=O)COCCOCCOCCOCCOCCOCC(=O)N[C@H](C(=O)N2C[C@H](O)C[C@H]2C(=O)NCc2ccc(-c3scnc3C)cc2)C(C)(C)C)C(C)(C)C)cc1								Ki [14]: 39 nM; Ratio Ki (Homo sapiens [15]): 7; IC50 [16]: 277 nM; Ratio Ki (Homo sapiens [17]): 7
Cc1ncsc1-c1ccc(CNC(=O)[C@@H]2[C@H](F)[C@@H](O)CN2C(=O)[C@@H](NC(=O)COCCOCCOCCNC(=O)C[C@@H]2N=C(c3ccc(Cl)cc3)c3c(sc(C)c3C)-n3c(C)nnc32)C(C)(C)C)cc1	346	29	3020	2060	71	29		
